Assay [1] has as its system HepG2. In words: Cytotoxicity against human HepG2 cells assessed as reduction in cell viability incubated for 24 hrs by MTT assay. The following applies: HepG2, 24 h. Format: functional, cell-based. In outline: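 Cells were kept in McCoy's 5A with 10% fetal bovine serum, streptomycin and 100 units·mL⁻¹ penicillin at 37 °C under 5% CO₂/95% air. Viability was read by MTT optical density. IC50 is the concentration that lowers optical density by 50% relative to untreated cells. Values are means with SD of at least three independent determinations.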
For orientation: Tetrazolium assays rely on reduction of a dye to a coloured formazan, in cell work by metabolically active cells.

Assay [2] has as its system RKO. Nature of the assay: Cytotoxicity against human RKO cells assessed as reduction in cell viability incubated for 24 hrs by CCK8 assay. It counts as functional, cell-based. The gist of the method:
(§1)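 Cells were seeded at 3×10^4 per well, grown 24 h, then exposed to increasing concentrations for 24 h. CCK-8 reagent was added for 1 h at 37 °C and absorbance was read at 450 nm. Cells were kept in McCoy's 5A with 10% FBS, and n=3.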

The test system of assay [3] is HCT-116. In words: Induction of apoptosis in human HCT116 cells assessed as necrotic cells level at 2 uM incubated for 24 hrs by Annexin V-FITC/PI staining based cytometry (reference value: 1.6%). It counts as functional.
Assay [4] has as its system HCT-116. In words: Induction of apoptosis in human HCT116 cells assessed as necrotic cells level at 4 uM incubated for 24 hrs by Annexin V-FITC/PI staining based cytometry (reference value: 1.6%). Format: functional.
The test system of assay [5] is HCT-116. Nature of the assay: Induction of apoptosis in human HCT116 cells assessed as subG1 phase cells level at 2 uM incubated for 24 hrs by […]PI staining based cytometry (reference value: 1%). Format: functional. In outline: (§2)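 Cells were treated for 24 h, then fixed in 75% ethanol at -20 °C overnight. RNA was digested with 0.2 mg/mL RNase A for 30 min at 37 °C. Cells were stained with 50 µg/mL PI for 30 min in the dark, and DNA content was read by flow cytometry.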

The test system of assay [6] is HCT-116. In words: Induction of apoptosis in human HCT116 cells assessed as G1 phase cells level at 2 uM incubated for 24 hrs by […]PI staining based cytometry (reference value: 65.2%). Format: functional. In outline: as §2
Assay [7] has as its system HCT-116. In words: Induction of apoptosis in human HCT116 cells assessed as increase in cleaved PARP level at 2 uM incubated for 24 hrs by Western blot method. Format: functional, cell-based. The gist of the method: (§3)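 Lysates were made in SDS buffer (2% SDS, 50 mM Tris-HCl pH 6.8) and quantified by BCA. Equal protein was run on 10% SDS-PAGE and transferred to PVDF. Membranes were blocked in 5% milk, probed overnight at 4 °C for cleaved PARP (1:1000) with GAPDH (1:5000), and detected with HRP secondary antibody and ECL.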
A general note: Immunoblotting shows a protein as a band on a membrane.

The test system of assay [8] is HCT-116. In words: Induction of apoptosis in human HCT116 cells assessed as necrotic cells level incubated for 48 hrs by Annexin V-FITC/PI staining based cytometry (reference value: 0.2%). Format: functional.
The subject of assay [9] is HCT-116. Nature of the assay: Induction of apoptosis in human HCT116 cells assessed as increase in cleaved PARP level pre-incubated with 20 uM pan-caspase inhibitor Z-VAD-FMK for 5 hrs followed by compound addition and further incubated for 48 hrs by Western blot method. Format: functional, cell-based. In outline: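 Cells were pretreated for 5 h with DMSO or 20 µM Z-VAD-FMK before compound exposure. Lysates were made in SDS buffer and quantified by BCA. Proteins were run on 10% SDS-PAGE, transferred to PVDF, and probed with cleaved PARP (1:1000) and GAPDH (1:5000) loading control, with ECL detection.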

In assay [10] the test system is HCT-116. Nature of the assay: Induction of apoptosis in p53-/- human HCT116 cells assessed as increase in cleaved PARP level at 4 to 16 uM by Western blot method. Format: functional, cell-based. The gist of the method:
as §3

Assay [11] concerns HCT-116. In words: Induction of apoptosis in p53-/- human HCT116 cells assessed as viable cells level at 4 uM incubated for 48 hrs by Annexin V-FITC/PI staining based cytometry (reference value: 96.2%). Format: functional. In outline: (§4)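 HCT116 p53-/- cells (Vogelstein line) in McCoy's 5A with 10% FBS, 37 °C, 5% CO2. Seeded at 5×10^5 in 6-well plates, treated with vehicle or 4 μM at 80% confluence. After treatment, trypsinised, washed twice in ice-cold PBS pH 7.4, and stained in binding buffer with Annexin V-FITC and PI for 15 min at room temperature in the dark. Read by flow cytometry.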

The test system of assay [12] is HCT-116. In words: Induction of apoptosis in p53-/- human HCT116 cells assessed as early apoptotic cells level at 4 uM incubated for 48 hrs by Annexin V-FITC/PI staining based cytometry (reference value: 2.9%). Format: functional. In outline: (§5)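 Cells were plated at 5×10^5 per well and treated once 80% confluent. After trypsinisation and two washes in ice-cold PBS (pH 7.4), cells were stained with Annexin V-FITC and PI for 15 min at room temperature in the dark. Analysis was by flow cytometry. The legend gives vehicle or 4 µM for the p53-/- and Bax-/- lines.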

The test system of assay [13] is HCT-116. Nature of the assay: Induction of apoptosis in p53-/- human HCT116 cells assessed as late apoptotic cells level at 4 uM incubated for 48 hrs by Annexin V-FITC/PI staining based cytometry (reference value: 0.1%). Format: functional. In outline:
as §4

The test system of assay [14] is HCT-116. Nature of the assay: Induction of apoptosis in p53-/- human HCT116 cells assessed as necrotic cells level at 4 uM incubated for 48 hrs by Annexin V-FITC/PI staining based cytometry (reference value: 0.8%). It counts as functional. In outline: as §4
The test system of assay [15] is HCT-116. In words: Induction of apoptosis in Bax-/- human HCT116 cells assessed as early apoptotic cells level at 4 uM incubated for 48 hrs by Annexin V-FITC/PI staining based cytometry (reference value: 4.4%). Format: functional. In outline: as §5
The test system of assay [16] is HCT-116. Nature of the assay: Cytotoxicity against p53-/- human HCT116 cells assessed as reduction in cell viability incubated for 24 hrs by CCK8 assay. Format: functional, cell-based. The gist of the method: as §1
For assay [17], the system named is HCT-116. In words: […] of ROS generation in human HCT116 cells pre-treated with 7.5 mM GSH for […] followed by 8 uM compound addition and further incubated for 24 hrs by H2DCFDA dye based flow cytometry. Format: functional, cell-based. In outline: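 HCT116 cells pre-treated 5 h with H2O, 7.5 mM L-NAC or 7.5 mM GSH, then exposed to compound for 24 h. Cells collected, washed twice in PBS, and resuspended in serum-free McCoy's 5A with 10 nM H2DCFDA for 20 min at 37 °C in the dark. After two PBS washes, relative ROS measured by flow cytometry.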

In assay [18] the test system is HCT-116. Nature of the assay: Cytotoxicity in human HCT116 cells assessed as reduction in cell viability pre-treated with 7.5 mM GSH followed by 16 to 32 uM compound addition and further incubated for 24 hrs by CCK8 assay. It counts as functional, cell-based. In outline:
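HCT116 cells were pretreated with H2O, 7.5 mM L-NAC or 7.5 mM GSH, then exposed to 4, 16 or 32 µM for 24 h. Viability was read by CCK-8, with 1 h reagent incubation at 37 °C and absorbance at 450 nm. n=3.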

The test system of assay [19] is HCT-116. Nature of the assay: Induction of apoptosis in human HCT116 cells assessed as increase in cleaved PARP level pre-treated with 7.5 mM L-NAC for 6 hrs followed by 4 to 8 uM compound addition and further incubated for 24 hrs by Western blot method. Format: functional, cell-based. The gist of the method: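 HCT116 cells were pretreated with H2O or 7.5 mM L-NAC for 6 h, then exposed to 0, 4 or 8 µM for 24 h. Lysates were made in SDS buffer and run on 10% SDS-PAGE. Blots were probed for cleaved PARP (1:1000) with GAPDH (1:5000) as control, and detected by ECL.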

pIC50: −log10 of the molar value. Active and inactive are the calls of the source. The rule behind the calls is not given here.

With `CCN(CC)CCCNC(=O)c1cn(CCCc2ccccc2)c2cc(Cl)ccc2c1=O.Cl`, the negative logarithm of the IC50 (pIC50) – broadly, −log10 of the IC50, conventionally taken in molar units – in assay [1] was 5.40; in assay [2] it was 5.31. In [2], the “growth inhibition (GI)” value is “Dose-dependent effect”. Moreover, the Activity in assay [3] is on record as 1%; in [4], 4.3%; in assay [5], 6.5%; in [6], 46.7%; in assay [8], 4.6%; in assay [11], 72.1%. Also, the Activity in [12] was 24.8%; in [13], 1.3%; in assay [14], 1.8%; in assay [15], 25.6%; in assay [16], “Dose-dependent effect”. Besides, the result in [7] and in assay [10] was Active. In addition, the result in [9], in assay [18] and in assay [19] was inactive. In addition, the inhibition entry in assay [17] was “inactive”.
